Data on 71 compounds can be found in ChEMBL document CHEMBL4513216, “Probing the Open Global Health Chemical Diversity Library for Multistage-Active Starting Points for Next-Generation Antimalarials” (ACS Infect Dis, 2020).

This data set is described as follows: Toxicity liver stage against HepG2, at 10uM. The format is cell-based. Also on record: test concentration 10 uM, cell line HepG2-A16-CD81EGFP. As to conditions: human, HepG2-A16-CD81EGFP cells; read-out: INHIBITION
The essentials:
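Uninfected HepG2-A16-CD81EGFP cells, 3 × 10^3 per well, 1536-well, plated on prespotted compound at 10 μM final, parasite-free screening media added to match infected plates; puromycin 10 μM positive, DMSO 0.5% negative; run in parallel with 48 h PbLuc assay at 37 °C, 5% CO2; viability by CellTiter-Glo luminescence, normalized to controls.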

Regarding `O=c1cc(Cn2ccnc2)nc2n1CCCN(Cc1ccncc1)C2`, the cytotoxicity at 10 µM is -0.559%.

As for `CSCc1noc(CNC(=O)c2cc(C)c(C)[nH]c2=O)n1`, the cytotoxicity at 10 µM turned out to be 0.355%.

Take `COC(=O)c1cc(OCC2CCC2)cc(C(=O)NC2CCC(O)CC2)c1` (stereo unspecified): the cytotoxicity at 10 µM is -14.2%. In the case of `CN(C)C(=O)N1CCN(CCCOc2ccccc2)[C@H]2CS(=O)(=O)C[C@H]21` it was 0.666%. In the case of `Nc1nc(C2CCN(C(=O)c3cscn3)CC2)cs1`, the cytotoxicity at 10 µM worked out at 3.32%. As for `CCc1ccc(-c2cn(CCSc3ncn[nH]3)nn2)nc1`, the cytotoxicity at 10 µM was -0.89%. Take `CCc1cc(NCCNC(=O)c2cccnc2)n2nc(C)c(C)c2n1`: the cytotoxicity at 10 µM was -3.05%. With `Cn1ccnc1C(=O)NC[C@@H]1OC[C@H]2CN(CC3CC3)CC[C@H]21`, the cytotoxicity at 10 µM is -115%. In the case of `O=C(NCCO)C1(Cc2ccccc2-c2cccnc2)CCOCC1` it was -31.8%; in that of `Cc1cc(O)ccc1-c1cc(-c2cnn(C)c2C2CC2)c(C#N)c(N)n1`, 40.2%; in that of `O=C(Nc1ccc2ncccc2c1)C1CC(=O)N(Cc2ccccn2)C1` (stereo unspecified), 3.31%. To `CN1CCOC(C(=O)Nc2nc(-c3ccc4c(c3)CCC4)n[nH]2)C1` (stereo unspecified) belongs -7.53%; to `Cc1nc(C)c(CC(=O)N2CCC(c3ccn4nccc4n3)CC2)s1`, -0.743%; to `N#Cc1cccc(OCCN2CCCC(c3noc(C4CC4)n3)C2)c1` (stereo unspecified), -0.276%. As to `CCc1nnc(Nc2cccc(C3CCN(C(C)=O)CC3)n2)s1`, the cytotoxicity at 10 µM was determined as 0.579%. For `Cc1ccc(CN2CCCC(c3cnccn3)C2)s1` (stereo unspecified), the cytotoxicity at 10 µM came to 2.46%. Consider `COCCC1(C(=O)O)CCCN(CC(=O)NCCc2ccccc2)C1` (stereo unspecified), for which the cytotoxicity at 10 µM is 2.66%.

Regarding `Fc1ccccc1CC1CCN(Cc2cscn2)CC1`, the cytotoxicity at 10 µM is -5.71%. Regarding `COc1cc(OC)cc(N2CCC(NCc3ccsc3)C2=O)c1` (stereo unspecified), the cytotoxicity at 10 µM is 0.347%. To `O=C(O)[C@@H]1CN(CC(=O)N2CCCCC2)C[C@H]1c1ccc(F)cc1` belongs -3.95%; to `Cc1nn(C)c(C)c1NC(=O)CN1CCOC(Cn2cccn2)C1` (stereo unspecified), -1.81%; to `CC(C)CS(=O)(=O)CC(=O)NC(C)(C)c1cccc(F)c1`, -1.12%. Consider `Cc1cc(NC(=O)C(C)C)n(-c2nc(C)c(C)c(=O)[nH]2)n1`, for which the cytotoxicity at 10 µM came out at 43.1%. For `O=C(c1cccc2c1OCCO2)N1CCCC(n2ccnc2)C1` (stereo unspecified), the cytotoxicity at 10 µM is -6.92%. In the case of `CN(C)CC1(O)CCN(C(=O)c2cnc(-c3ccccn3)nc2)C1` (stereo unspecified), the cytotoxicity at 10 µM stood at 4.82%. For `CC1(C)CC(NC(=O)c2cnn(-c3ccccc3F)c2N)CC(C)(C)N1`, the cytotoxicity at 10 µM is -4.14%. `Cc1c(Br)cccc1C(=O)NCCC1CCCNC1` (stereo unspecified): the cytotoxicity at 10 µM is -11.7%.

For the compound `COc1cc(CNC(c2ccccc2)c2nccn2C)cc(OC)c1` (stereo unspecified), the cytotoxicity at 10 µM was -6.69%. Take `Cc1cc(C)c2nc(C)c(C(=O)N3CCC(N4CCCC4)CC3)cc2c1`: the cytotoxicity at 10 µM was -3.19%. With `CNC(=O)c1csc(-c2cccnc2)n1`, the cytotoxicity at 10 µM came to 3.19%.

Take `CCCN(Cc1cccnc1)C(=O)C1CCCN(C)C1` (stereo unspecified): the cytotoxicity at 10 µM turned out to be 9.77%. To `CC(C)CCC(=O)N1CCN(C(C)c2nnc(CC(C)C)o2)CC1` (stereo unspecified) belongs -8.82%. To `Cc1noc([C@H]2C[C@H]3OCC[C@H]3N(Cc3scnc3C)C2)n1` belongs -73.4%; to `CCc1ccc(CN2CCC(=O)N(CC3CC3)C(C(C)C)C2)nc1` (stereo unspecified), 2.08%; to `Cc1ncsc1CN1C[C@@H](OCC(=O)N(C)C)[C@H]2OCCC[C@H]21`, -139%. Take `CC1CCCN(c2ncc(-c3ccccc3F)c(-c3nccn3C)n2)C1` (stereo unspecified): the cytotoxicity at 10 µM was found to be 26.8%. Consider `CN(Cc1ccc2c(c1)OCO2)C(=O)NCCc1cnn(C)c1`, for which the cytotoxicity at 10 µM is -2.69%. With `COc1ccc(OC)c(C2CCN(Cc3nc(C)n4ccccc34)C2)c1` (stereo unspecified), the cytotoxicity at 10 µM is -8.66%.

In the case of `CC(=O)Nc1nc(C(=O)NC(C)c2ccc3c(c2)OCCO3)cs1` (stereo unspecified), the cytotoxicity at 10 µM turned out to be 0.409%. To `CN1C(=O)CC(C(=O)O)C12CCN(Cc1cc(Cl)ccc1F)CC2` (stereo unspecified) belongs 5.64%; to `COc1cccc(-n2cc3[nH]c(=O)n(Cc4cccc(F)c4)n3c2=O)c1`, 0.647%; to `Cc1nsc(NC2CCN(c3ccccc3OC(F)F)C2=O)n1` (stereo unspecified), 2.14%. In the case of `Cc1noc(C)c1CN1CCN(C(=O)CCn2cncn2)CC1`, the cytotoxicity at 10 µM is 0.975%. Regarding `Cc1ncsc1C(=O)N1CCC(Nc2cccnn2)CC1`, the cytotoxicity at 10 µM was -1.89%.

`Cc1cc(N2CCN(C3CCSCC3)CC2)n2nc(C)c(C)c2n1`: the cytotoxicity at 10 µM was determined as 0.0879%. With `COc1cccc2c1ccn2CCC(=O)NCCCC(=O)O`, the cytotoxicity at 10 µM is 9.64%. To `O=C(O)c1cc(C=Cc2cccc3ccccc23)ncn1` belongs -12.1%; to `Cc1ccc(N2CCC3(CCN(Cc4nccs4)CC3)CC2)nn1`, 10.6%. For the compound `CC(=O)N1CCCN(C(=O)Cc2ccc3c(c2)OCO3)CC1`, the cytotoxicity at 10 µM was -15.1%.

For the compound `CC(=O)c1cccc(NC(=O)Cn2cc(I)cn2)c1`, the cytotoxicity at 10 µM was -1.87%. Turning to `NC(=O)C1CCN(c2nc3nccc(-c4ccccn4)c3c(=O)[nH]2)CC1`, the cytotoxicity at 10 µM was -9.24%. To `CC(=O)NCC(=O)N1CCN(C)c2ncccc2C1` belongs -113%; to `Fc1ccc(C2CCCCN2Cc2cc(-c3ccccn3)no2)cc1` (stereo unspecified), -3.88%; to `Cc1nnc(SC2CCc3ccccc3NC2=O)o1` (stereo unspecified), 1.35%.

Turning to `CN(Cc1ccccc1)CC(O)Cn1cnc2ccccc2c1=O` (stereo unspecified), the cytotoxicity at 10 µM is -5.02%. For `Clc1ccc(N2CCC(OCC3CCCCO3)CC2)nc1` (stereo unspecified), the cytotoxicity at 10 µM is -1.8%. Consider `CN(C)C[C@@H]1C[C@@H]2CN(Cc3nccn3C)CC[C@@H]2N1CC1CC1`, for which the cytotoxicity at 10 µM is -101%. As to `Cn1cc(-c2cnc(N3CCCC3)nc2)cc1C(=O)N1CCOCC1`, the cytotoxicity at 10 µM is -3.87%.

As for `CC(C)COCCC(=O)Nc1cccnc1-n1cncn1`, the cytotoxicity at 10 µM amounted to 1.28%. For the compound `COCCNC(=O)Cn1nc(C(C)C)c2cnn(C(C)(C)C)c2c1=O`, the cytotoxicity at 10 µM is -21.9%. In the case of `CNC(=O)c1cc2ccccc2n1C` it was 6.84%; in that of `Cc1cc(CC(C)NC(=O)c2n[nH]c3c2CCC3)n[nH]1` (stereo unspecified), -144%; in that of `Cn1cc(C2CCCN2C(=O)CCCc2cccs2)cn1` (stereo unspecified), -2.12%. In the case of `O=C(Cn1cnc2ccsc2c1=O)c1ccc2c(c1)OCCO2` it was 3.1%; in that of `COC(=O)CC1CCN(C(=O)c2ccccc2-n2nnnc2C)CC1`, -7.27%. As to `COC[C@@H]1CCCN1C(=O)CCc1c(C)nn(C)c1C`, the cytotoxicity at 10 µM is 5.01%. As for `CCN(C)C(=O)CCC(=O)c1cccs1`, the cytotoxicity at 10 µM was found to be 3.9%. As for `CCOCC1CN(C(=O)c2ccoc2)Cc2cnn(C)c21` (stereo unspecified), the cytotoxicity at 10 µM is 0.13%.

As to `OCC1CCCN(Cc2c(C3CCCC3)[nH]c3ncccc23)C1` (stereo unspecified), the cytotoxicity at 10 µM turned out to be 6.35%. Turning to `Cc1noc(C)c1CN(C)C(=O)c1ccc(C(N)=O)nc1`, the cytotoxicity at 10 µM is -4.24%. In the case of `COC(=O)N1CCCC(C(=O)Nc2ccccc2CN2CCCC2)C1` (stereo unspecified) it was -9.07%.
